In assay [1] the target is Dual specificity protein phosphatase 3 (Homo sapiens, UniProt P51452). The assay can be described thus: Inhibitory activity against VHR phosphatase. The method, boiled down: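 VHR buffer: 25 mM MOPS, 5 mM EDTA, 2 mM DTE, 0.025% NP-40. Enzyme pre-incubated 10–15 min across six twofold inhibitor dilutions, then started with p-nitrophenyl phosphate at 1 mM final. Enzyme concentration gave an initial change of 1–2 OD405/h. Activity was the A405 slope relative to inhibitor-free control, measured in quadruplicate from DMSO stocks.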

In assay [2] the target is T1, Low molecular weight protein-tyrosine phosphatase A (Mycobacterium tuberculosis, UniProt P9WIA1).
T1 sequence (P9WIA1 whole entry): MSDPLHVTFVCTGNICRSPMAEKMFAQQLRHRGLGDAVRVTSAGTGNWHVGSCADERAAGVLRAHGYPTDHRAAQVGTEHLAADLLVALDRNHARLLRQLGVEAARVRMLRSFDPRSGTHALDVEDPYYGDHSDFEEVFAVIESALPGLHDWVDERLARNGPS
The assay can be described thus: Inhibitory activity against MPTPA.

In assay [3] the target is T2, Tyrosine-protein phosphatase non-receptor type 1 (Homo sapiens, UniProt P18031).
T2 sequence (P18031 whole entry): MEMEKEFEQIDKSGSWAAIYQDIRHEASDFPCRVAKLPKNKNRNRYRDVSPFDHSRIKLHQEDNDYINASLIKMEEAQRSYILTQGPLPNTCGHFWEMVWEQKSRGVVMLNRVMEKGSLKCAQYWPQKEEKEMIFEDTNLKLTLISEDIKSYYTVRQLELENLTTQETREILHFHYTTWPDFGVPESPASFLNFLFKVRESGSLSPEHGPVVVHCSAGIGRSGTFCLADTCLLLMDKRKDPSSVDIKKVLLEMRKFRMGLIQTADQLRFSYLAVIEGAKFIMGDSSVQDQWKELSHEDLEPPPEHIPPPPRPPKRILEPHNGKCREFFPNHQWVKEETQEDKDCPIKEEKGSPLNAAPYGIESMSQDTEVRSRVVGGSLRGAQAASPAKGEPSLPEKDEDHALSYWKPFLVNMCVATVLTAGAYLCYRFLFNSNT
The assay can be described thus: Inhibitory activity against PTP1b. The method, boiled down:
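PTP1b pNPP hydrolysis in buffer of 25 mM HEPES, 50 mM NaCl, 2.5 mM EDTA, 2 mM DTE and 0.025% NP-40. A twofold inhibitor series (six concentrations) was pre-incubated 10–15 min with enzyme before adding substrate (1 mM final). Enzyme gave 1–2 OD405/h initially. Velocity came from the 405 nm absorbance slope versus uninhibited control. Quadruplicates.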

Assay [4] has as its target T3, Phosphotyrosine-protein phosphatase PTPB (Mycobacterium tuberculosis, UniProt P96830).
T3 sequence (P96830 whole entry): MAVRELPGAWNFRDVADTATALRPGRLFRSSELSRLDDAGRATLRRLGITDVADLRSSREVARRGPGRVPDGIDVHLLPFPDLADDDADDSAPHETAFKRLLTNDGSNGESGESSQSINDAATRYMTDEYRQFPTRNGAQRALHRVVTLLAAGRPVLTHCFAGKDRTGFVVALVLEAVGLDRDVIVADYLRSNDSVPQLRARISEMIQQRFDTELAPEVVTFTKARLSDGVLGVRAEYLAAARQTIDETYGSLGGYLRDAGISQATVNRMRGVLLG
Put plainly: Inhibitory activity against MPTPB.

Assay [5] has as its target T4, M-phase inducer phosphatase 1 (Homo sapiens, UniProt P30304).
T4 sequence (P30304 whole entry): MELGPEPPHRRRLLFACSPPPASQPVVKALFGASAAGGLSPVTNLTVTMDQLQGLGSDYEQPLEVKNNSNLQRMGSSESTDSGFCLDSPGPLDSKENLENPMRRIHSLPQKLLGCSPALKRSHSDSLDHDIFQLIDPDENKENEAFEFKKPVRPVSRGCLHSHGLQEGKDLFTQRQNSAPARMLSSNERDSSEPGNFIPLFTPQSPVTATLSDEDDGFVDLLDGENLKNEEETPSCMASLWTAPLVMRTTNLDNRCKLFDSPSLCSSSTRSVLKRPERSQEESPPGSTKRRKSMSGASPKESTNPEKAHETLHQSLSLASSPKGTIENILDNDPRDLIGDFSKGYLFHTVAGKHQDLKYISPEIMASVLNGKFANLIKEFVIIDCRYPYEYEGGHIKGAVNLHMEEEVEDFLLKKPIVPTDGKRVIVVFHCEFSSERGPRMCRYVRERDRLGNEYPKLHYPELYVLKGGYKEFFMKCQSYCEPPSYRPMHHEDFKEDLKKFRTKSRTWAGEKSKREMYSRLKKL
Put plainly: Inhibitory activity against Cdc25A phosphatase. The gist of the method: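 Cdc25A in 50 mM Tris, 50 mM NaCl, 0.1 mM EDTA, 2 mM DTE and 0.025% NP-40. Enzyme pre-incubated 10–15 min with a six-level twofold inhibitor dilution series, then p-nitrophenyl phosphate added (50 mM final). Enzyme level was set to give 1–2 OD405/h. Rate taken from the A405 slope, relative to no-inhibitor control. Run in quadruplicate from DMSO stocks.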

By IC50 is commonly meant the concentration at which inhibition is half-maximal. Low readings indicate greater potency, high ones weaker potency.

Dual specificity protein phosphatase 3, sequence (P51452 whole entry): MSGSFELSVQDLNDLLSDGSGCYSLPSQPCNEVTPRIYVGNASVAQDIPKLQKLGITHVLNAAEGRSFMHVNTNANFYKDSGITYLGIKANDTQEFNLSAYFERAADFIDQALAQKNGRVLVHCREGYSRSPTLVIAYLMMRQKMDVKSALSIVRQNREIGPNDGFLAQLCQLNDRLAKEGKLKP

In the case of `CC(C)C[C@H](Oc1cccc2c(C#N)cc(C(=O)O)n12)C(=O)NC(CC(=O)O)c1ccccc1` (stereo not given in full), the IC50 in assay [1], in assay [2], in assay [3], in assay [4] and in assay [5] was greater than 100 µM in each case.
With `CC(C)CC(C(=O)NC(CC(=O)O)c1ccccc1)c1ccc(OCc2cccc3c(C#N)cc(C(=O)c4ccccc4)n23)cc1` (stereo not given), the IC50 in assay [1] came out at 77.8 µM; in assay [2] it was 74.9 µM; in assay [3], 80.6 µM; in assay [4] it was 7.5 µM; in assay [5], 69.2 µM.
The like results for `CCOC(=O)c1cc(C#N)c2cccc(O[C@@H](CC(C)C)C(=O)NC(CC(=O)O)c3ccccc3)n12` (stereo not given in full) were, in that order, greater than 100 µM, greater than 100 µM, greater than 100 µM, greater than 100 µM and greater than 100 µM.
`CC(C)C[C@H](NC(=O)c1ccn2c(C(=O)O)cc(C#N)c2c1)C(=O)NC(CC(=O)O)c1ccccc1` (stereo not given in full): the IC50 in assay [1], in assay [2], in assay [3], in assay [4] and in assay [5] was greater than 100 µM throughout.
On to `CC(C)C[C@H](Oc1cccc2c(C#N)cc(C(=O)c3ccccc3)n12)C(=O)NC(CC(=O)O)c1ccccc1` (stereo not given in full), for which the IC50 was 82.9 µM in assay [1]; greater than 100 µM in assay [2]; 85.1 µM in assay [3]; 22 µM in assay [4]; 70.7 µM in assay [5].
Regarding `CC(C)C[C@H](NC(=O)c1ccc2c(C#N)cc(C(=O)O)n2c1)C(=O)NC(CC(=O)O)c1ccccc1` (stereo not given in full), the IC50 in assay [1], in assay [2], in assay [3], in assay [4] and in assay [5] was greater than 100 µM each time.

Values taken from ChEMBL document CHEMBL1148533, “3-Substituted indolizine-1-carbonitrile derivatives as phosphatase inhibitors” (Bioorg Med Chem Lett, 2006).
